Results: ChEMBL document CHEMBL4229335 (Eur J Med Chem, 2018)

Tests used:
[1] = system: Bel7402/5-FU; assay: Antiproliferative activity against human Bel7402/5-FU cells after 72 hrs by MTT assay; format: functional, cell-based
In short: (§1)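 MTT assay with 72 h exposure to graded concentrations in triplicate. MTT solution then DMSO were added, followed by 10 min at room temperature, with absorbance read at 490 nm. IC50 is reported as the mean of three independent experiments. 5-FU served as positive control.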

[2] = system: HL-60; assay: Antiproliferative activity against human HL60 cells after 72 hrs by MTT assay; format: functional, cell-based; details: HL-60, 72 h; in short: as §1
[3] = system: PC-3; assay: Antiproliferative activity against human PC3 cells after 72 hrs by MTT assay; format: functional, cell-based; details: PC-3, 72 h; in short: as §1
[4] = system: Bel-7402; assay: Antiproliferative activity against human Bel7402 cells after 72 hrs by MTT assay; format: functional, cell-based; details: Bel-7402, 72 h; in short: as §1
[5] = system: L02; assay: Antiproliferative activity against human LO2 cells after 72 hrs by MTT assay; format: cell-based; details: L02, 72 h; in short: as §1
[6] = Selectivity index, ratio of IC50 for human LO2 cells to IC50 for human Bel7402 cells; format: toxicity; details: LO2 cells versus Bel7402 cells, read-out: Ratio IC50
In short: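 SI was calculated as IC50 in L-02 normal liver cells divided by IC50 in Bel-7402 cells, both from the 72 h MTT assay.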

Compound	IC50 [1] [µM]	IC50 [2] [µM]	IC50 [3] [µM]	IC50 [4] [µM]	IC50 [5] [µM]	selectivity ratio [6]
O=c1[nH]cc(F)c(=O)[nH]1 [FLUOROURACIL]	> 80					
C=C1C(=O)[C@@]23C(=O)O[C@H]4CCC(C)(C)[C@H]5C(=O)OC[C@@]45[C@@H]2CC[C@@H]1[C@H]3OC(=O)CCCc1ccc(N(CCCl)CCCl)cc1	15.6	9.94	5.5	3.06	49.8	16.3
C=C1C(=O)[C@@]23C(=O)O[C@H]4CCC(C)(C)[C@H]5[C@H](O)OC[C@@]45[C@@H]2CC[C@@H]1[C@H]3O	44.3	28.1	30.6	32.1	27.1	0.8
O=C(O)CCCc1ccc(N(CCCl)CCCl)cc1 [CHLORAMBUCIL]	> 100			> 100	> 100	
C=C1C(=O)[C@@]23C(=O)O[C@H]4CCC(C)(C)[C@H]5C(=O)OC[C@@]45[C@@H]2CC[C@@H]1[C@H]3O	19.6	20.6	22.6		25.5	1.6
COC(=O)[C@H](Cc1ccc(N(CCCl)CCCl)cc1)NC(=O)CCC(=O)O	> 100	12.4	57.3	46.5	68.6	1.5
